These results are taken from paper PMC7928716 (Science Signaling, 2021).

Test [1] concerns the target LYN SH2 (Homo sapiens, UniProt P07948). The test is described as follows: FP saturation. The test is classed as binding. The method in brief: (§1)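 The SH2 domain was expressed GST-tagged in E. coli. The tag was cleaved with HRV 3C and the protein dialysed into 50 mM sodium phosphate pH 7.4 with 1 mM DTT. KD came from a quadratic fit, in technical triplicates.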
For test [2], the target named is T1, GABARAP ATG8 (Homo sapiens, UniProt O95166). Kind of test: FP saturation. Format: binding.
T1 sequence (O95166 2-115): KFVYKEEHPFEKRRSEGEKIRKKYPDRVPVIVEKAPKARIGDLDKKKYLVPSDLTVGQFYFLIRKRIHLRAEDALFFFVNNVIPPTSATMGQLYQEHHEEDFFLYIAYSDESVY
In test [3] the target is NCK1 SH2 (Homo sapiens, UniProt P16333). The test is described as follows: FP saturation. Format: binding.
The target in test [4] is T2, AP2 μ2 (Homo sapiens, UniProt Q96CW1).
T2 sequence (Q96CW1 160-435): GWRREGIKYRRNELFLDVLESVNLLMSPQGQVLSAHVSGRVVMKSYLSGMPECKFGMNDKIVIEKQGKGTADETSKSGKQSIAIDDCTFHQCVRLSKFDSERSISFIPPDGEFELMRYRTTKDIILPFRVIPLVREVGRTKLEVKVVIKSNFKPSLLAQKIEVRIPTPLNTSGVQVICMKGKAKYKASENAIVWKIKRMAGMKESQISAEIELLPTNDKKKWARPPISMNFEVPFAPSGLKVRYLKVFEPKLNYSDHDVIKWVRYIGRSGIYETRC
Kind of test: FP saturation. The test is classed as binding. The method in brief:
(§2)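 GST-tagged domains were expressed in E. coli BL21-Gold (DE3) (IPTG induction, 16 h at 18°C) and purified on glutathione beads. The tag was removed with thrombin, and domains were dialysed into 50 mM sodium phosphate pH 7.4 with 1 mM DTT. Probes were FITC-ATG9A4–14 (AP2 μ2) and FITC-SQSTM1335–344 (ATG8 domains). 5 nM labelled peptide was mixed with an equal volume of a protein dilution series at room temperature and read without preincubation. KD came from a quadratic fit, in technical triplicates.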

In test [5] the target is T3, GABARAPL2 ATG8 (Homo sapiens, UniProt P60520). The test is described as follows: FP saturation. Format: binding. The essentials: as §2
T3 sequence (P60520 2-115): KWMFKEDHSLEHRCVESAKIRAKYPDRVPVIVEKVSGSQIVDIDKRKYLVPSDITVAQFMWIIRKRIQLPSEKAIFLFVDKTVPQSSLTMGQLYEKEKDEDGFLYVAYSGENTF
Test [6] concerns the target T4, MAP1LC3A ATG8 (Homo sapiens, UniProt Q9H492). Kind of test: FP saturation. The test is classed as binding.
The target in test [7] is FYN SH2 (Homo sapiens, UniProt P06241). Kind of test: FP saturation. Format: binding. The method in brief: as §1
Sequence of FYN SH2 (P06241 142-251): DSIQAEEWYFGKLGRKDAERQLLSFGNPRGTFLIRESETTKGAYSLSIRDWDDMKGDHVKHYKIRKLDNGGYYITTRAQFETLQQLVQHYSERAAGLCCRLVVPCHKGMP
Test [8] has as its target T5, MAP1LC3B ATG8 (Homo sapiens, UniProt Q9GZQ8). The test is described as follows: FP saturation. Format: binding. The method in brief:
as §2

The target in test [9] is TLN2 PTB (Homo sapiens, UniProt Q9Y4G6). Kind of test: FP saturation. The test is classed as binding. The method in brief: (§3)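 Direct FP saturation used GST-tagged PTB domains (the talin entry is the PTB-like FERM lobe), expressed in E. coli at 18°C for 16 h. GST was removed with thrombin and the protein dialysed into 50 mM sodium phosphate pH 7.4 with 1 mM DTT. KD came from a quadratic fit, in technical triplicates.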
Sequence of TLN2 PTB (Q9Y4G6 309-401): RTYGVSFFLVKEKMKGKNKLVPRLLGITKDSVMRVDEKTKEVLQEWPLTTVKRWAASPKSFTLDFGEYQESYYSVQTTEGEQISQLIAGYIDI

For test [10], the target named is T6, FRS2 PTB (Homo sapiens, UniProt Q8WU20).
T6 sequence (Q8WU20 8-136): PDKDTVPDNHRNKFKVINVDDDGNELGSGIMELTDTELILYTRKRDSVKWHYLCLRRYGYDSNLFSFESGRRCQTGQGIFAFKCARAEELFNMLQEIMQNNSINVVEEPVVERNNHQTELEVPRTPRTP
The test is described as follows: FP saturation. The test is classed as binding. The essentials:
as §3

Test [11] has as its target T7, DOK1 PTB (Homo sapiens, UniProt Q99704).
T7 sequence (Q99704 151-256): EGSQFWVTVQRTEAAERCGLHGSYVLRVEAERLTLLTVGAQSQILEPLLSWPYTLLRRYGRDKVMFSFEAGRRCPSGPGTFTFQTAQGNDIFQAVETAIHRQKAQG
Kind of test: FP saturation. The test is classed as binding. The essentials: as §3

Test [12] deals with T8, SNX17 FERM (Mus musculus, UniProt Q8BVL3).
T8 sequence (Q8BVL3 109-388): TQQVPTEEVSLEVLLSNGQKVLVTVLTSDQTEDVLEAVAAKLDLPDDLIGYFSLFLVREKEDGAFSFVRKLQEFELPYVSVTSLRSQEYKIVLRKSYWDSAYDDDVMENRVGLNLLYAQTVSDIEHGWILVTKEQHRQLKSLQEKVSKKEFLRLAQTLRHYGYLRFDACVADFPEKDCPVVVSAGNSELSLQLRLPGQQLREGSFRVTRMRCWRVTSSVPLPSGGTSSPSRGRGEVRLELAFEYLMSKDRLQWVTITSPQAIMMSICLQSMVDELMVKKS
Kind of test: FP saturation. The test is classed as binding. The essentials:
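The FERM domain was expressed GST-tagged in E. coli BL21-Gold (DE3) at 18°C. The tag was removed with TEV protease and the protein dialysed into 50 mM sodium phosphate pH 7.4 with 1 mM DTT. Direct FP used 5 nM FITC-labeled peptide with a protein dilution series at room temperature and no preincubation. KD came from a quadratic fit, in technical triplicates.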

Test [13] concerns the target T9, IRS1 PTB (Homo sapiens, UniProt P35568).
T9 sequence (P35568 157-267): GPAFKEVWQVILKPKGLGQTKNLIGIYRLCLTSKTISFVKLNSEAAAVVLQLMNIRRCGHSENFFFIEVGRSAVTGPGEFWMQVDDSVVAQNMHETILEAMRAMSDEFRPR
The test is described as follows: FP saturation. The test is classed as binding. The method in brief: as §3

Test [14] has as its system SARS-CoV-2. The note with it: study repurposing approved compounds; cited from earlier work.
The target in test [15] is T3, GABARAPL2 ATG8. The test is described as follows: FP displacement of FITC-SQSTM1_335–344 from GABARAPL2 ATG8. The test is classed as binding. The method in brief: (§4)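 GST-tagged ATG8 domains were expressed in E. coli BL21-Gold (DE3) with 1 mM IPTG at OD600 0.7 for 16 h at 18°C. They were glutathione-bead purified, thrombin-cleaved overnight at 4°C, and dialysed into 50 mM sodium phosphate pH 7.4 with 1 mM DTT. Domain level for displacement was set from FITC-SQSTM1 saturation curves. Unlabeled peptides were in phosphate buffer. FP was read at room temperature and KI calculated.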

For test [16], the target named is T4, MAP1LC3A ATG8. Kind of test: FP displacement of FITC-SQSTM1_335–344 from MAP1LC3A ATG8. The test is classed as binding. The method in brief: as §4
Test [17] concerns the target T5, MAP1LC3B ATG8. Kind of test: FP displacement of FITC-SQSTM1_335–344 from MAP1LC3B ATG8. Format: binding. The method in brief:
as §4

Test [18] deals with MAP1LC3C ATG8 (Homo sapiens, UniProt Q9BXW4). Kind of test: FP displacement of FITC-SQSTM1_335–344 from MAP1LC3C ATG8. The test is classed as binding. The essentials: as §4
Sequence of MAP1LC3C ATG8 (Q9BXW4 2-125): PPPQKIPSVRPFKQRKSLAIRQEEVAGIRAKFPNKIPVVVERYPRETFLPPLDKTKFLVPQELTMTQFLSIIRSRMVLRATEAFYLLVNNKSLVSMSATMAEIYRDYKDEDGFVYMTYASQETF
For test [19], the target named is T1, GABARAP ATG8. Kind of test: FP displacement of FITC-SQSTM1_335–344 from GABARAP ATG8. Format: binding. The essentials:
as §4

Structures are written as SMILES. Square brackets hold non-standard residues; d marks the D form. Peptide text beside a SMILES is read from it. * marks the point of attachment. FITC = O=C1OC2(c3ccc(O)cc3Oc3cc(O)ccc32)c2ccc(NC(=S)*)cc21; pY = N[C@@H](Cc1ccc(OP(=O)(O)O)cc1)C(=O)O; pT = C[C@@H](OP(=O)(O)O)[C@H](N)C(=O)O; pS = N[C@@H](COP(=O)(O)O)C(=O)O A value given as a limit tells only on which side of the number the result lay.

Sequence of LYN SH2 (P07948 127-234): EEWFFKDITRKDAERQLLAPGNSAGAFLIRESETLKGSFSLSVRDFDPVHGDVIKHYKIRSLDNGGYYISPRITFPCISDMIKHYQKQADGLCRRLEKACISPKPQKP

With `CC[C@H](C)[C@H](NC(=O)[C@H](CC(=O)O)NC(=O)[C@@H](NC(=O)[C@H](CO)NC(=O)[C@H](C)NC(=O)[C@H](Cc1ccc(O)cc1)NC(=O)[C@@H]1CCCN1C(=O)[C@H](CC(N)=O)NC(=O)[C@H](CCC(=O)O)NC(=O)CNC(=O)[C@H](CO)NC(=O)[C@H](CCCNC(=N)N)NC(=S)Nc1ccc2c(c1)C(=O)OC21c2ccc(O)cc2Oc2cc(O)ccc21)[C@@H](C)CC)C(=O)N[C@@H](CO)C(=O)N[C@@H](CCCCN)C(=O)NCC(=O)N[C@@H](CCC(=O)O)C(N)=O` [ACE2_775–790 Unphos.] ({FITC}-RSGENPYASIDISKGE-NH2), the dissociation constant (Kd) in test [1] is > 100 µM; in [2], > 100 µM; in [3], > 100 µM; in test [4], ~60 µM; in test [5] it was > 100 µM; in test [6], > 100 µM. For the same compound, the Kd in test [7] and in test [8] was > 100 µM in each case.
For `C[C@@H](O)[C@H](NC(=O)[C@H](CC(N)=O)NC(=O)[C@H](CCC(N)=O)NC(=O)[C@H](Cc1ccccc1)NC(=O)CNC(=O)[C@@H]1CCCN1C(=O)[C@H](CC(N)=O)NC(=O)[C@H](CC(N)=O)NC(=O)[C@H](CCC(=O)O)NC(=O)CNC(=O)[C@H](CCCCN)NC(=O)[C@H](CO)NC(=S)Nc1ccc2c(c1)C(=O)OC21c2ccc(O)cc2Oc2cc(O)ccc21)C(N)=O` [ACE2_787–798] ({FITC}-SKGENNPGFQNT-NH2), the Kd was > 100 µM in test [9]; > 100 µM in [10]; > 100 µM in test [11]; ~100 µM in test [12]; > 100 µM in test [13].
In the case of `Cc1cccc(/C=N/Nc2cc(N3CCOCC3)nc(OCCc3ccccn3)n2)c1` [apilimod], the “inhibition of viral replication” value in test [14] was “potent inhibitor of viral replication”.
Take `CC[C@H](C)[C@H](NC(=O)[C@H](CC(N)=O)NC(=O)[C@@H](NC(=O)[C@H](Cc1ccccc1)NC(=O)[C@@H](NC(=O)[C@H](COP(=O)(O)O)NC(=O)[C@@H](NC(=O)[C@H](C)NC(=O)[C@H](CCC(=O)O)NC(=O)[C@H](CCCCN)NC(C)=O)[C@@H](C)O)[C@@H](C)O)[C@@H](C)O)C(=O)N[C@H](C(=O)N[C@@H](Cc1ccc(O)cc1)C(=O)N[C@@H](CCCNC(=N)N)C(=O)NCC(N)=O)[C@@H](C)O` [pSer^778] (Ac-KEAT[pS]TFTNITYRG-NH2): the inhibitory constant (Ki) in test [15] is 80 ± 5 µM; in test [16], 29.4 ± 0.5 µM; in [17] it was > 100 µM; in [18] it was 16.1 ± 0.5 µM.
Regarding `CC[C@H](C)[C@H](NC(=O)[C@H](CC(N)=O)NC(=O)[C@@H](NC(=O)[C@H](Cc1ccccc1)NC(=O)[C@@H](NC(=O)[C@H](CO)NC(=O)[C@@H](NC(=O)[C@H](C)NC(=O)[C@H](CCC(=O)O)NC(=O)[C@H](CCCCN)NC(C)=O)[C@@H](C)OP(=O)(O)O)[C@@H](C)O)[C@@H](C)O)C(=O)N[C@H](C(=O)N[C@@H](Cc1ccc(O)cc1)C(=O)N[C@@H](CCCNC(=N)N)C(=O)NCC(N)=O)[C@@H](C)O` [pThr^777] (Ac-KEA[pT]STFTNITYRG-NH2), the Ki in [16] was > 100 µM; in test [17], > 100 µM; in test [18], 73 ± 4 µM; in test [19], 47 ± 3 µM.
Regarding `CC[C@H](C)[C@H](NC(=O)[C@H](CC(N)=O)NC(=O)[C@@H](NC(=O)[C@H](Cc1ccccc1)NC(=O)[C@@H](NC(=O)[C@H](CO)NC(=O)[C@@H](NC(=O)[C@H](C)NC(=O)[C@H](CCC(=O)O)NC(=O)[C@H](CCCCN)NC(C)=O)[C@@H](C)O)[C@@H](C)OP(=O)(O)O)[C@@H](C)O)C(=O)N[C@H](C(=O)N[C@@H](Cc1ccc(OP(=O)(O)O)cc1)C(=O)N[C@@H](CCCNC(=N)N)C(=O)NCC(N)=O)[C@@H](C)O` [pThr^779/pTyr^785] (Ac-KEATS[pT]FTNIT[pY]RG-NH2), the inhibitory constant (Ki) in test [16] came out at 8.5 ± 0.5 µM; in [17] it was 15 ± 1 µM; in test [18], 8 ± 2 µM; in [19] it was 17.8 ± 0.8 µM.
Regarding `CC[C@H](C)[C@H](NC(=O)[C@H](CC(N)=O)NC(=O)[C@@H](NC(=O)[C@H](Cc1ccccc1)NC(=O)[C@@H](NC(=O)[C@H](CO)NC(=O)[C@@H](NC(=O)[C@H](C)NC(=O)[C@H](CCC(=O)O)NC(=O)[C@H](CCCCN)NC(C)=O)[C@@H](C)O)[C@@H](C)OP(=O)(O)O)[C@@H](C)O)C(=O)N[C@H](C(=O)N[C@@H](Cc1ccc(O)cc1)C(=O)N[C@@H](CCCNC(=N)N)C(=O)NCC(N)=O)[C@@H](C)O` [pThr^779] (Ac-KEATS[pT]FTNITYRG-NH2), the inhibition constant Ki in test [15] was > 100 µM; in test [16], > 100 µM; in test [17] it was > 100 µM; in test [18], 82 ± 3 µM.
For `CC[C@H](C)[C@H](NC(=O)[C@H](CC(N)=O)NC(=O)[C@@H](NC(=O)[C@H](Cc1ccccc1)NC(=O)[C@@H](NC(=O)[C@H](CO)NC(=O)[C@@H](NC(=O)[C@H](C)NC(=O)[C@H](CCC(=O)O)NC(=O)[C@H](CCCCN)NC(C)=O)[C@@H](C)O)[C@@H](C)O)[C@@H](C)O)C(=O)N[C@H](C(=O)N[C@@H](Cc1ccc(OP(=O)(O)O)cc1)C(=O)N[C@@H](CCCNC(=N)N)C(=O)NCC(N)=O)[C@@H](C)O` [pTyr^785] (Ac-KEATSTFTNIT[pY]RG-NH2), the inhibition constant (Ki) in [15] was found to be 89 ± 12 µM; in [16] it was 38 ± 2 µM; in test [17], 81 ± 2 µM; in test [18] it was 83 ± 4 µM.
